Converted amounts (≈) assume the structure as drawn. “And” between values parts separate entries of the source, which are not always exact repeats. Equal entries are not always repeated. Marks after values point to notes of the source that are not given here.
Experiments:
P. cynomolgi DHODH = P. cynomolgi DHODH (Plasmodium cynomolgi, UniProt K6UE05); assay: DHODH inhibition, DCIP spectrophotometric assay; format: biochemical
rabbit DHODH = rabbit DHODH (Oryctolagus cuniculus, UniProt G1SWF3); assay: DHODH inhibition, DCIP spectrophotometric assay; format: biochemical
Sequence of rabbit DHODH (G1SWF3 1-395): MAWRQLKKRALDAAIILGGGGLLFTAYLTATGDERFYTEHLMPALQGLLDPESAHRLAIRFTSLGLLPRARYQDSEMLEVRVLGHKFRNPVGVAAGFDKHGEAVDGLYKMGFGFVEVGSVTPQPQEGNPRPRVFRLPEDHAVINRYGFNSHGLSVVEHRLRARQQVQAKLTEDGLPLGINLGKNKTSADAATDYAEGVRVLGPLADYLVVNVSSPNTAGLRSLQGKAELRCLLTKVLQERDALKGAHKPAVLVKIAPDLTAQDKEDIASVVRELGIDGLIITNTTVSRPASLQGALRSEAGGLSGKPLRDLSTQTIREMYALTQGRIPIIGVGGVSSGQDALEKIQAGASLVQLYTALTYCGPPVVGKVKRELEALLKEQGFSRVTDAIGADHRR

pig DHODH = pig DHODH (Sus scrofa, UniProt F1S3B0); assay: DHODH inhibition, DCIP spectrophotometric assay; format: biochemical
Sequence of pig DHODH (F1S3B0 1-395): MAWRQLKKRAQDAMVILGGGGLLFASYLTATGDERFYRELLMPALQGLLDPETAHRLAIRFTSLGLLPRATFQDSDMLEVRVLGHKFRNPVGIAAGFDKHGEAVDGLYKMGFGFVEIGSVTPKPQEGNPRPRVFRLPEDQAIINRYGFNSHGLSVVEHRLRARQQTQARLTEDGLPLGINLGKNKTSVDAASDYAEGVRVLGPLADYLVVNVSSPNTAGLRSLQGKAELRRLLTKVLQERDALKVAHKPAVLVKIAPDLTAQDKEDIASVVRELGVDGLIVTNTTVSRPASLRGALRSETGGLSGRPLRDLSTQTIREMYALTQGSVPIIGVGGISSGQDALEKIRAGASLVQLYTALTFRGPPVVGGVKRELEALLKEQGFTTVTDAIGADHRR

P. falciparum 3D7 = assay: In vitro killing curves / 48 h growth assay, P. falciparum 3D7 blood stage; format: cell-based
[1] = test system: 9 strains of P. falciparum; assay: In vitro blood-stage activity on 9 strains of P. falciparum; format: cell-based; settings: Plasmodium falciparum, read-out: EC50 range over all tested strains
Summary of the method: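 SYBR-green growth assay on P. falciparum 3D7 and drug-resistant lines, including chloroquine- and pyrimethamine-resistant parasites, cultured in RPMI-1640 with 0.5% Albumax-II. At least triplicate data per concentration. EC50 from the log(inhibitor) vs response variable-slope (four-parameter) fit by nonlinear least squares, reported with 95% confidence intervals of the fit.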

[2] = test system: P. cynomolgi liver-stage parasites; assay: P. cynomolgi liver-stage model; format: cell-based
[3] = test system: P. falciparum early stage gametocytes stage III – IV; strain NF54; assay: Early stage gametocyte assay; format: cell-based
[4] = test system: P. falciparum gametocytes stages IV–V; assay: Gametocyte assay stages IV–V; format: cell-based
P. falciparum gametes = assay: Dual gamete formation assay; format: cell-based
[5] = test system: P. falciparum Pf3D7_0087/N9; assay: P. falciparum SCID mouse 4-day dosing efficacy model; format: in vivo
[6] = Protein binding in assay media; format: in vitro ADME; settings: 0.5% Albumax II in RPMI-1640
P. falciparum Dd2 = format: cell-based; settings: Dd2, 3xEC50
P. falciparum parasites = assay: Drug combination, fixed-ratio isobologram method; format: cell-based; settings: artemisinin derivatives, OZ439, chloroquine, piperaquine, pyronaridine, mefloquine, lumefantrine, atovaquone, proguanil, P218, pyrimethamine
[7] = Chemical and physical stability; format: physicochemical
Caco-2 permeability = format: in vitro ADME; settings: human, Caco-2
Caco-2 cell monolayers = assay: Caco-2 permeability; format: in vitro ADME
[8] = Plasma protein binding, mouse; format: in vitro ADME
[9] = Plasma protein binding, dog; format: in vitro ADME
[10] = Plasma protein binding, rat; format: in vitro ADME
CYP2C8 = CYP2C8 (Homo sapiens, UniProt P10632); assay: Metabolism by individual human CYP enzymes; format: in vitro ADME; settings: CYP2C8 Supersomes
Sequence of CYP2C8 (P10632 whole entry): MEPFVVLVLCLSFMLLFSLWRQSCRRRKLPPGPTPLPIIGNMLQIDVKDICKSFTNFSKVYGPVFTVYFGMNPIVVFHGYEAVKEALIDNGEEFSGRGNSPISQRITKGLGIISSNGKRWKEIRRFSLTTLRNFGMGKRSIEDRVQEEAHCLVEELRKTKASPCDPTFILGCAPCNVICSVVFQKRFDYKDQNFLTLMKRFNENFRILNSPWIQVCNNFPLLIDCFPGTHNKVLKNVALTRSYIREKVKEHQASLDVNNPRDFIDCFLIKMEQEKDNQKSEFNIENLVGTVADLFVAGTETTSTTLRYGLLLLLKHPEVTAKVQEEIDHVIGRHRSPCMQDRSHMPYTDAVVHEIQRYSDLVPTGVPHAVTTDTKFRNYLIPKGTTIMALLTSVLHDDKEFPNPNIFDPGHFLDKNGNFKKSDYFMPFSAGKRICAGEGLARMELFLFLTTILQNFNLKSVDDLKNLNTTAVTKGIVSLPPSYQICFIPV

CYP2C19 = CYP2C19 (Homo sapiens, UniProt P33261); assay: Metabolism by individual human CYP enzymes; format: in vitro ADME; settings: CYP2C19 Supersomes
Sequence of CYP2C19 (P33261 whole entry): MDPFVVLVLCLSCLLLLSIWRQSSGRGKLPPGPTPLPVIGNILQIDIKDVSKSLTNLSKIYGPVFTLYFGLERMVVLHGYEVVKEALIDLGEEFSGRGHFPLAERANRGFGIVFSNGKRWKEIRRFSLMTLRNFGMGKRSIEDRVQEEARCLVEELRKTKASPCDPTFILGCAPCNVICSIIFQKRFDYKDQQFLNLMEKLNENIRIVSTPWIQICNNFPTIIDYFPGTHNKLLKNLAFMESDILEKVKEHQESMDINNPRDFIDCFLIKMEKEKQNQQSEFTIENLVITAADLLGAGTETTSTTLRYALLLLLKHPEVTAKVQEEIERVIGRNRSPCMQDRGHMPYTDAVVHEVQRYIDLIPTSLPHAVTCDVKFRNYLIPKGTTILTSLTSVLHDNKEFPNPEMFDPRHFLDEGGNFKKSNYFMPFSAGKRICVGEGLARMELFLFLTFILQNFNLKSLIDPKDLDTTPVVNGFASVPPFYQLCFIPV

[11] = Stability in hepatic microsomes and cryopreserved hepatocytes; format: in vitro ADME; settings: across species
[12] = Intravenous pharmacokinetics in monkeys and dogs; format: in vivo; settings: male (dogs), female (monkeys), macaque (monkeys), beagle (dogs), monkey, dog, plasma
Summary of the method: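 Male beagle dogs and female macaque monkeys received a single intravenous dose. Blood was collected into anticoagulant tubes and plasma was separated by centrifugation. Parent compound and metabolites were quantified by LC/MS. Typically 2–6 animals were used per study, with standard deviation given where n>2.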

[13] = Human pharmacokinetic prediction
[14] = biological target: panel of 106 human receptors and ion channels; assay: Cerep panel of 106 human receptors and ion channels; format: binding
panel of human kinases = assay: Panel of human kinases; format: biochemical; settings: University of Dundee
[15] = test system: key CYP enzymes (not individually named); assay: CYP inhibition in human liver microsomes; format: in vitro ADME
Summary of the method: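 Inhibition of CYP isoforms was measured by a substrate-specific approach in human liver microsomes.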

CYP enzymes = assay: CYP induction in human hepatocytes; format: in vitro ADME
[16] = test system: micronucleated polychromatic erythrocytes; assay: Oral bone marrow micronucleus test; format: in vivo; settings: male CD1 mice
[17] = test system: rabbit cardiac ventricular wedge; assay: Rabbit cardiac ventricular wedge assay
[18] = Cardiac safety by telemetry in conscious dogs; format: in vivo
[19] = 10-day repeat dose toxicity study in dogs; format: in vivo; settings: highest dose tested, Day 1
Summary of the method: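 Male beagle dogs were dosed orally every other day in the fed state over a 10-day repeat-dose exploratory (non-GLP) toxicology study. They were monitored daily for clinical signs, body weight and food consumption, with haematology, clinical chemistry and histopathology. Plasma toxicokinetics were taken on day 1 to give Cav, and full toxicokinetics were not collected after the final dose.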

[20] = test system: G6PD-deficient human red blood cells; format: in vivo, NOD-SCID mice; settings: blood type A- G6PD-deficient human red blood cells
P. berghei DHODH = settings: cited from earlier work
P. yoelii DHODH = settings: cited from earlier work
[21] = test system: Salmonella typhimurium-E. coli; assay: 5-strain bacterial reverse mutation assay
[22] = determined 24 h after the last dose

## Cc1cc(Nc2ccc(S(F)(F)(F)(F)F)cc2)n2nc(C(C)(F)F)nc2n1 [DSM265, 2-(1,1-difluoroethyl)-5-methyl-[N-[4-(pentafluorosulfanyl)phenyl]1,2,4]triazolo[1,5-a]pyrimidin-7-amine]
P. cynomolgi DHODH
  IC50: 0.012 µM
Rabbit DHODH
  IC50: > 98.7 µM
Pig DHODH
  IC50: > 98.7 µM
P. falciparum 3D7; Plasmodium falciparum, 3D7, 48 h, read-out: P. falciparum 3D7 in vitro growth assay EC50
  EC50: 0.0046 µg/mL (≈ 0.0111 µM)
P. falciparum 3D7; at 1xEC50
  lag-phase prior to parasite killing: 96 h
P. falciparum 3D7; at 3xEC50 and above
  lag-phase prior to parasite killing: 24 to 48 h
P. falciparum 3D7; corrected with fraction unbound in 0.5% Albumax II in RPMI-1640
  Unbound in vitro MPC (kill assay): 0.002 µg/mL and 0.0020 µg/mL
P. falciparum 3D7; minimum parasiticidal concentration = 3xEC50
  P. falciparum 3D7 in vitro MPC (kill assay): 0.014 μg/mL and 0.014 ^a μg/mL
[1]
  EC50: 0.001 to 0.004 µg/mL (≈ 0.00241 to 0.00963 µM)
[2]
  activity against small forms (non-dividing hypnozoite): poor activity
[2]; Plasmodium cynomolgi, read-out: EC50, liver-stage large form (multinucleated schizont)
  EC50: 0.13 µg/mL (≈ 0.313 µM)
[3]; Plasmodium falciparum, NF54, read-out: EC50, early stage gametocytes stage III – IV
  EC50: > 0.42 µg/mL
[3]; strain NF54
  EC50, early stage gametocytes stage III – IV: no activity
[4]
  EC50, gametocytes stages IV–V: no activity
[4]; Plasmodium falciparum, read-out: EC50, gametocytes stages IV–V
  EC50: > 16 µg/mL
P. falciparum gametes
  EC50, dual gamete formation assay: inactive
[5]; 13 mg/kg/day (6.4 mg/kg b.i.d.), oral, 4 days
  blood concentration 23 h after the last dose, estimate of the MPC: 0.53 µg/mL
[5]; blood converted to plasma with blood to plasma ratio 0.5
  SCID mouse in vivo MPC (plasma): 1.1 ^c μg/mL
[5]; corrected with fraction unbound 0.001
  Unbound SCID mouse in vivo MPC (plasma): 0.0011 µg/mL
[5]; [22]
  ED90: 1.5 mg/kg/12 h
  dose at the MPC: 6.4 mg/kg/12 h
[6]
  Fraction unbound in assay media: 0.17 ^b
P. falciparum Dd2
  MIR, range over two independent studies: 2×10^5–2×10^7 parasites
P. falciparum parasites
  interaction with other antimalarials: additive
[7]
  stability of solutions subjected to simulated sunlight: degradation
[7]; 30°/65% relative humidity for up to 24 months
  chemical stability in the solid state: chemically stable
Caco-2 permeability
  Papp A→B: > 30 ×10⁻⁶ cm/s
Caco-2 cell monolayers; from high permeability and low aqueous solubility
  BCS classification: BCS Class II
Caco-2 cell monolayers; with verapamil and fumitremorgin C
  substrate for Pgp and BCRP: not a substrate
[8]
  fraction unbound: 0.003
[9]
  fraction unbound: 0.006
[10]
  fraction unbound: 0.023
CYP2C8
  extent of metabolism: 0.032 μL/min/pmol CYP
CYP2C19
  extent of metabolism: 0.039 μL/min/pmol CYP
[11]
  degradation in hepatic microsomes and cryopreserved hepatocytes: minimal degradation
[12]
  half-life: 10 to 45 h
[13]
  plasma MPC used for the human dose prediction: 1 to 2 µg/mL
[14]
  IC50 values for the full panel: > 4.2 µg/mL
Panel of human kinases
  activity against a panel of human kinases: minimal activity
[15]
  IC50: > 10 µg/mL
CYP enzymes
  CYP induction: did not induce CYP enzymes
[16]
  micronucleated polychromatic erythrocytes: no increase
[17]; at 1 or 0.5 Hz
  QT and Tp-e interval: did not cause any significant prolongation
[17]; tested up to 5 μg/mL
  Torsade de Pointes (TdP)-type arrhythmias: no Torsade de Pointes (TdP)-type arrhythmias were observed
[18]; dog, plasma, oral, 300 mg/kg
  concentration at 24 h: 1300 ng/mL
[18]; oral doses of 30 and 300 mg/kg
  ECGs: within normal limits
[19]
  average plasma concentration within a dosing interval (Cav): 16400 ng/mL
[20]
  hemolytic toxicity: not hemolytic
P. berghei DHODH
  activity against P. berghei DHODH: poor activity
P. yoelii DHODH
  activity against P. yoelii DHODH: poor activity
[21]
  mutagenic activity (Ames test): non-mutagenic
